Measurements taken from ChEMBL document CHEMBL5131565, “Structure-Guided Optimization of Small-Molecule Folate Uptake Inhibitors Targeting the Energy-Coupling Factor Transporters” (J Med Chem, 2022).
≈ marks a conversion by molar mass, not a printed value.

What was measured:
[1] = biological target: T1, Energy-coupling factor transporter transmembrane protein EcfT (Lactobacillus casei) (UniProt A0A510WMC0); test: Inhibition of Lactobacillus casei ECF-FolT assessed as inhibition of radiolabelled folic acid uptake at 50 uM pre-incubated for 10 mins followed tritium labeled folic acid addition measured after 30 mins by liquid scintillation analysis relative to control; conditions: Lacticaseibacillus casei, time 40.0 min
T1 sequence (whole entry): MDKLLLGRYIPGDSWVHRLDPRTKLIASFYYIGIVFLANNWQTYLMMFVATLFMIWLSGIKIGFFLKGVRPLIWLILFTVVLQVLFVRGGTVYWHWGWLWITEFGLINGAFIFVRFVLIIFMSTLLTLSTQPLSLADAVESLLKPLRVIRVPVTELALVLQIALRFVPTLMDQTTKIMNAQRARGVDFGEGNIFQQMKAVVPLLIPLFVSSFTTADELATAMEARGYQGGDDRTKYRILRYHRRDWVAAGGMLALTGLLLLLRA
Outline: (§1)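 Whole-cell *L. casei* assay of ECF-FolT-mediated folate uptake. Compounds were first tested at 50 μM and reported as % inhibition. IC50 was determined for those giving more than 70% inhibition at 50 μM. Data come from two independent experiments, each run in duplicate.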

[2] = biological target: T2, Energy-coupling factor transporter transmembrane protein EcfT (Lactobacillus casei, UniProt A0A510WMC0); test: Inhibition of Lactobacillus casei ECF-FolT assessed as inhibition of radiolabelled folic acid uptake pre-incubated for 10 mins followed tritium labeled folic acid addition measured after 30 mins by liquid scintillation analysis; design: species or system Lacticaseibacillus casei; outline: as §1
T2 sequence (A0A510WMC0 whole entry): T1 sequence (whole entry)

HepG2 = test: Cytotoxicity against human HepG2 cells assessed as reduction in cell viability measured after 48 hrs by MTT assay; format: toxicity, cell-based
Enterococcus faecium [3] = test: Antibacterial activity against Enterococcus faecium DSM-20477 measured after 24 hrs by CLSI protocol based microbroth dilution method; format: functional
Enterococcus faecium [4] = test: Antibacterial activity against vancomycin-resistant Enterococcus faecium DSM-17050 measured after 24 hrs by CLSI protocol based microbroth dilution method; format: functional
Streptococcus pneumoniae [5] = test: Antibacterial activity against Streptococcus pneumoniae DSM-20566 measured after 24 hrs by CLSI protocol based microbroth dilution method; format: functional
Streptococcus pneumoniae [6] = test: Antibacterial activity against penicillin-resistant Streptococcus pneumoniae DSM-11865 measured after 24 hrs by CLSI protocol based microbroth dilution method; format: functional
Staphylococcus aureus = test: Antibacterial activity against Staphylococcus aureus Newman measured after 24 hrs by CLSI protocol based microbroth dilution method; format: functional
HEK293 = test: Cytotoxicity against HEK293 cells assessed as reduction in cell viability measured after 48 hrs by MTT assay; format: toxicity, cell-based, Homo sapiens
A549 = test: Cytotoxicity against human A549 cells assessed as reduction in cell viability measured after 48 hrs by MTT assay; format: toxicity, cell-based
[7] = Kinetic solubility of the compound; format: physicochemical; conditions: read-out: Kinetic_solubility

inhibition [1] [%]	SMILES	IC50 [2] [µM]	also measured
18.3	CCN(Cc1ccccc1)C(=O)Nc1cc(-c2ccc(C#N)cc2)sc1C(=O)O		
36.2	CCCCCCNC(=O)Nc1cc(-c2cccc(Cl)c2)sc1C(=O)O		
52.3	CCCCCCNC(=O)Nc1cc(-c2cccc(C(F)(F)F)c2)sc1C(=O)O		
58	O=C(NCc1cccnc1)Nc1cc(-c2ccc(Cl)c(Cl)c2)sc1C(=O)O		
67.9	CCCCCCNC(=O)Nc1cc(-c2ccc(Cl)cc2Cl)sc1C(=O)O		
59	O=C(NCc1ccccn1)Nc1cc(-c2ccc(Cl)c(Cl)c2)sc1C(=O)O		
25.1	CCCCCCNC(=O)Nc1cc(-c2ccccc2)sc1C(=O)O		
95.2	CCCCCCNc1c(-c2ccc(Cl)c(Cl)c2)csc1C(=O)O		
54	O=C(NCc1ccncc1)Nc1cc(-c2ccc(Cl)c(Cl)c2)sc1C(=O)O		
38.9	CCN(Cc1ccccc1)C(=O)Nc1cc(-c2ccc(C)cc2)sc1C(=O)O		
< 10	CCCCCCNC(=O)Nc1ccsc1C(=O)O		
52.3	CCN(Cc1ccccc1)C(=O)Nc1cc(-c2ccc(Br)cc2)sc1C(=O)O		
22	CCN(Cc1ccccc1)C(=O)Nc1cc(-c2cc(Cl)cc(Cl)c2)sc1C(=O)O		
39.3	CC(C)NC(=O)Nc1cc(-c2ccc(Cl)c(Cl)c2)sc1C(=O)O		
12.1	CCCCCCNC(=O)Nc1cc(-c2ccc(OC)cc2)sc1C(=O)O		
59	CCCCCCNC(=O)Nc1cc(-c2ccc(Cl)c(C(F)(F)F)c2)sc1C(=O)O		
0.2	O=C(O)CCCNC(=O)Nc1cc(-c2ccc(Cl)c(Cl)c2)sc1C(=O)O		
42.4	NC(=O)Nc1cc(-c2ccc(Cl)c(Cl)c2)sc1C(=O)O		
17.9	CCCCCCNC(=O)Nc1sc(-c2ccc(Cl)c(Cl)c2)cc1C(=O)O		
54.3	COc1ccc(CNC(=O)Nc2cc(-c3ccc(Cl)c(Cl)c3)sc2C(=O)O)cc1		
< 10	Nc1c(-c2ccc(Cl)c(Cl)c2)csc1C(=O)O		
67.2	CCN(Cc1ccccc1)C(=O)Nc1cc(-c2ccc(OC(F)(F)F)cc2)sc1C(=O)O		
61.9	CCCCNC(=O)Nc1cc(-c2ccc(Cl)c(Cl)c2)sc1C(=O)O		
31.8	CCCCC(=O)Nc1c(-c2ccc(Cl)c(Cl)c2)csc1C(=O)O		
27.1	CCCCCCNC(=O)Nc1cc(-c2ccc(C(F)(F)F)cc2)sc1C(=O)O		
65.4	CCCCCCNC(=O)Nc1c(C(=O)O)cccc1-c1ccc(Cl)c(Cl)c1		
42.5	CCCCN(Cc1ccccc1)C(=O)Nc1cc(-c2ccc(Cl)c(Cl)c2)sc1C(=O)O		
27.2	CCCCCCNC(=O)Nc1cc(-c2ccc(Cl)cc2)sc1C(=O)O		
57.8	CCCCN(CCc1ccccc1)C(=O)Nc1cc(-c2ccc(Cl)c(Cl)c2)sc1C(=O)O		

SMILES	inhibition [1] [%]	IC50 [2] [µM]	also measured
O=C(O)c1sc(-c2ccc(Cl)c(Cl)c2)cc1NC(=O)N(Cc1ccccc1)Cc1ccccc1	85.1	24	
CCCCCCNC(=O)Nc1cc(-c2cc(Cl)ccc2Cl)sc1C(=O)O	93.4	21.8	
CCN(Cc1ccccc1)C(=O)Nc1cc(-c2ccc(Oc3ccccc3)cc2)sc1C(=O)O	97	10.1	
CCCCN(C(=O)Nc1cc(-c2ccc(Cl)c(Cl)c2)sc1C(=O)O)c1ccccc1	99.6	2.35	IC50 (HepG2): 95.6 µM; MIC (Enterococcus faecium [3]): 8 µM (≈ 3.71 µg/mL); MIC (Enterococcus faecium [4]): 2 µM (≈ 0.927 µg/mL); MIC (Streptococcus pneumoniae [5]): 2 µM (≈ 0.927 µg/mL); MIC (Streptococcus pneumoniae [6]): 0.5 µM (≈ 0.232 µg/mL); MIC (Staphylococcus aureus): 23 µM (≈ 10.7 µg/mL); IC50 (HEK293): 52.5 µM; IC50 (A549): > 100 µM; solubility kinetic [7]: 107 µM (≈ 49.4 µg/mL)
O=C(NCCc1ccccc1)Nc1cc(-c2ccc(Cl)c(Cl)c2)sc1C(=O)O	91.7	15.3	
CN(C(=O)Nc1cc(-c2ccc(Cl)c(Cl)c2)sc1C(=O)O)c1ccccc1	71.5	23	
O=C(Nc1ccccc1)Nc1cc(-c2ccc(Cl)c(Cl)c2)sc1C(=O)O	86.8	14.4	
CCN(C(=O)Nc1cc(-c2ccc(Cl)c(Cl)c2)sc1C(=O)O)c1ccccc1	83.2	10.5	
CCCCCCNC(=O)Nc1cc(-c2ccc(Cl)c(Cl)c2)sc1C(=O)O	72.2	28.5	
CCCCCCNC(=O)Nc1cc(-c2ccc([N+](=O)[O-])cc2)sc1C(=O)O	82.1	25.1	
O=C(NCc1ccccc1)Nc1cc(-c2ccc(Cl)c(Cl)c2)sc1C(=O)O	71.1	17.8	
CCN(Cc1ccccc1)C(=O)Nc1cc(-c2ccc(Cl)c(Cl)c2)sc1C(=O)O	89.4	11.4	
O=C(O)c1sc(-c2ccc(Cl)c(Cl)c2)cc1NC(=O)N(Cc1ccccc1)c1ccccc1	91.3	2.94	
CCCCCCNC(=O)Nc1scc(-c2ccc(Cl)c(Cl)c2)c1C(=O)O	87.5	18.5	
CCCCN(C(=O)Nc1c(-c2ccc(Oc3ccccc3)cc2)csc1C(=O)O)c1ccccc1	100	3.9	IC50 (HepG2): 57 µM; MIC (Enterococcus faecium [3]): 16 µM (≈ 7.79 µg/mL); MIC (Enterococcus faecium [4]): 8 µM (≈ 3.89 µg/mL); MIC (Streptococcus pneumoniae [5]): 4 µM (≈ 1.95 µg/mL); MIC (Streptococcus pneumoniae [6]): 16 µM (≈ 7.79 µg/mL); MIC (Staphylococcus aureus): 16 µM (≈ 7.79 µg/mL); IC50 (HEK293): 25.5 µM; IC50 (A549): 49.3 µM; solubility kinetic [7]: > 200 µM
CCCCN(C(=O)Nc1c(-c2cc(Cl)ccc2Cl)csc1C(=O)O)c1ccccc1	73.4	17	
CCCCCCNC(=O)Nc1c(-c2ccc(Cl)c(Cl)c2)csc1C(=O)O	90.6	6	
CCCCCCNC(=O)Nc1cc(-c2cccc([N+](=O)[O-])c2)sc1C(=O)O	65.3	43.3	
CN(Cc1ccccc1)C(=O)Nc1cc(-c2ccc(Cl)c(Cl)c2)sc1C(=O)O	86.9	10	
